The source made the active and inactive calls. No cut-off for these calls is given here.
Columns and labels:
[1] = biological target: T1, Rap guanine nucleotide exchange factor 3 (Homo sapiens) (UniProt O95398); assay: Inhibition of recombinant human GST-tagged EPAC1 (149 to 881 residues) expressed in Escherichia coli Rosetta 2(DE3) assessed as reduction in guanine nucleotide exchange activity at 10 uM using BODIPY-labeled GDP loaded Rap1A by fluorescence assay relative to control
T1 sequence (whole entry): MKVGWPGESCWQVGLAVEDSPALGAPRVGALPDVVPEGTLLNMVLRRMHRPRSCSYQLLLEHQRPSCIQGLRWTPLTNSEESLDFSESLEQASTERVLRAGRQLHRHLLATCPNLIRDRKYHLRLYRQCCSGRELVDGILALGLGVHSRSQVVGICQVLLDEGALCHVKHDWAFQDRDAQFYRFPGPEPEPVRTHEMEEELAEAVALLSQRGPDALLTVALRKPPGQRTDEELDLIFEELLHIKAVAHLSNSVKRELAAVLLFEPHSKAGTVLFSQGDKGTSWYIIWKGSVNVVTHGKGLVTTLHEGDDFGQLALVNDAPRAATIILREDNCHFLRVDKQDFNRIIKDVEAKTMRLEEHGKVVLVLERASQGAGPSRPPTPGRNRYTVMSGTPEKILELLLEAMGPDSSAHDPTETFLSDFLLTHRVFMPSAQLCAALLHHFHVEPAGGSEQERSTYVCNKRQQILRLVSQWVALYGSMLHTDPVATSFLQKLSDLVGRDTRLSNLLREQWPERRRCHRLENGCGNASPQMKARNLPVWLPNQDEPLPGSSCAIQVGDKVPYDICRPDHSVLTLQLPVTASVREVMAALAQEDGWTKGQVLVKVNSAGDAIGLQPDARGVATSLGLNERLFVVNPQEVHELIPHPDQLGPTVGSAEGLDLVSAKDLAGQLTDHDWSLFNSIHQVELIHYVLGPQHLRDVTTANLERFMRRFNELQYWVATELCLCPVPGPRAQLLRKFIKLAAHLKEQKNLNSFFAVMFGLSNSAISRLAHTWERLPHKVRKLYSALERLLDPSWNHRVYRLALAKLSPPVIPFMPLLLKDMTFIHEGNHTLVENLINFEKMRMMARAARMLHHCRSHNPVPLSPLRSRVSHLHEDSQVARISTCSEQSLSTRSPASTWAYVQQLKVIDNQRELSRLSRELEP
Procedure, shortened: (§1)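 EPAC1 was stimulated with the analog present at 10 or 50 μM. Activity was then measured as guanine nucleotide exchange factor activity toward Rap1 in a BODIPY-GDP-based assay, used as a screen.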

[2] = biological target: T1, Rap guanine nucleotide exchange factor 3 (Homo sapiens); assay: Inhibition of recombinant human GST-tagged EPAC1 (149 to 881 residues) expressed in Escherichia coli Rosetta 2(DE3) assessed as reduction in guanine nucleotide exchange activity at 50 uM using BODIPY-labeled GDP loaded Rap1A by fluorescence assay relative to control; procedure, shortened: as §1
[3] = biological target: T2, Rap guanine nucleotide exchange factor 3 (Homo sapiens, UniProt O95398); assay: Inhibition of recombinant human GST-tagged EPAC1 (149 to 881 residues) expressed in Escherichia coli Rosetta 2(DE3) assessed as reduction in guanine nucleotide exchange activity using BODIPY-labeled GDP loaded Rap1A by fluorescence assay
T2 sequence (O95398 whole entry): T1 sequence (whole entry)

[4] = biological target: Rap guanine nucleotide exchange factor 4 (Homo sapiens, UniProt Q8WZA2); assay: Inhibition of recombinant human GST-tagged EPAC2 expressed in Escherichia coli Rosetta 2(DE3) assessed as reduction in guanine nucleotide exchange activity using BODIPY-labeled GDP loaded Rap1A by fluorescence assay
Sequence of Rap guanine nucleotide exchange factor 4 (Q8WZA2 whole entry): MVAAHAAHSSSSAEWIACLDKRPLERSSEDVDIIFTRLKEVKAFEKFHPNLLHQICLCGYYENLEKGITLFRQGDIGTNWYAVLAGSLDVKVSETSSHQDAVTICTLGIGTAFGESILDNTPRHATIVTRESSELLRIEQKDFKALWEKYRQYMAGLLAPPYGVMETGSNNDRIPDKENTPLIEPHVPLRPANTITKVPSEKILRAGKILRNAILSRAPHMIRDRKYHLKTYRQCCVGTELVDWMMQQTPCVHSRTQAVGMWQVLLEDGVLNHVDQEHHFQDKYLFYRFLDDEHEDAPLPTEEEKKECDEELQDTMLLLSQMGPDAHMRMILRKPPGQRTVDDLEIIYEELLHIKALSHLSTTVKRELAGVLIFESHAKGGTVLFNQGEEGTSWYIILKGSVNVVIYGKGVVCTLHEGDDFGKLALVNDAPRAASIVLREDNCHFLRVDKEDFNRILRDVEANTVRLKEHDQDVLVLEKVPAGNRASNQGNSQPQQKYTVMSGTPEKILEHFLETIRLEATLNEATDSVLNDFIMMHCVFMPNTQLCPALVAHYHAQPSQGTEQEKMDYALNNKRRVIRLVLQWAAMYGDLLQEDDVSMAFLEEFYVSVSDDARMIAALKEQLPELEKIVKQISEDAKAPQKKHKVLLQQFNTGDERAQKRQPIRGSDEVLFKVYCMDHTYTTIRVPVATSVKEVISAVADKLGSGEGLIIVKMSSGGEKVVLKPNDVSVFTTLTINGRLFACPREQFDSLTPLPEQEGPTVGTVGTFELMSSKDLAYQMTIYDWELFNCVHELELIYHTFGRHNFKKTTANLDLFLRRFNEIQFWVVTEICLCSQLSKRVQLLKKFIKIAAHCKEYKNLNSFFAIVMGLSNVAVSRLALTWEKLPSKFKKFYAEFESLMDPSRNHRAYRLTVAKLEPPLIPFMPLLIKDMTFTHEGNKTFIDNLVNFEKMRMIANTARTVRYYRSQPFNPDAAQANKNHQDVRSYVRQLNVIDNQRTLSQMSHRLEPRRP

Compound: C[C@@H]1CCc2c(ccc(F)c2Br)N1C=O
- inhibition [1]: Active

Compound: CC1CCc2c(ccc(F)c2Br)N1C=O (centres undefined)
- inhibition [2]: 42%
- inhibition [1]: 15.8%

Compound: C[C@@H]1CCc2cc(F)ccc2N1C=O
- inhibition [1]: Active

Compound: CC(=O)N1c2cc(Br)c(F)c(Br)c2CCC1C (centres undefined)
- inhibition [2]: 26.2%
- inhibition [1]: 8.7%

Compound: C[C@H]1CCc2c(cc(Br)c(F)c2Br)N1C=S
- IC50 [3]: > 100 µM

Compound: CC1CCc2c(cc(Br)c(F)c2Br)N1 (centres undefined)
- inhibition [2]: 74.1%
- inhibition [1]: 40.8%

Compound: CC1CCc2c(Br)c(F)c(Br)c(Br)c2N1C=O (centres undefined)
- inhibition [2]: 46%
- inhibition [1]: 23.6%

Compound: C[C@H]1CCc2cc(F)ccc2N1C=O
- inhibition [1]: Active

Compound: C[C@H]1CCc2c(ccc(F)c2Br)N1C=O
- inhibition [1]: Active

Compound: CC1CCc2c(cc(Br)c(F)c2Br)N1C=O (centres undefined)
- inhibition [2]: 88.3%
- inhibition [1]: 58.1%

Compound: C[C@@H]1CCc2c(cc(Br)c(F)c2Br)N1C=S
- IC50 [3]: 17.6 µM

Compound: C[C@@H]1CCc2c(cc(Br)c(F)c2Br)N1
- inhibition [1]: Active

Compound: C[C@@H]1CCc2c(cc(Br)c(F)c2Br)N1C=O
- IC50 [4]: 22.3 µM
- IC50 [3]: 3.3 µM

Compound: C[C@H]1CCc2c(cc(Br)c(F)c2Br)N1C=O
- IC50 [4]: 17.1 µM
- IC50 [3]: 31.3 µM

Compound: C[C@H]1CCc2c(cc(Br)c(F)c2Br)N1
- inhibition [1]: Active

Compound: CC1CCc2cc(F)ccc2N1C=O (centres undefined)
- inhibition [2]: 5%
- inhibition [1]: 5.3%

Source: ChEMBL document CHEMBL4130621, “Structure-Activity Relationship Studies with Tetrahydroquinoline Analogs as EPAC Inhibitors” (ACS Med Chem Lett, 2017)
